# Where two headings read alike, the source gives them in different places.
# Assays:
# THLE-2 cells [1] = assay: Apoptosis assay; assay type: cell-based, human; settings: THLE-2 cells on the TeamChip
# [2] = tested on: UGT1A4 (expressed metabolising enzyme); assay: TeamChip metabolism-induced toxicity assay, UGT1A4; assay type: cell-based; settings: human, IC50, UGT1A4, Ad-UGT1A4 15 MOI; compound 48 h; n = 4
# [3] = tested on: P450 Mix: CYP2C9, CYP2D6, CYP3A4, CYP1A2, CYP2E1 (expressed); assay: TeamChip metabolism-induced toxicity assay, P450 Mix; assay type: cell-based; settings: human
# [4] = tested on: All Mix: CYP2C9, CYP2D6, CYP3A4, CYP1A2, CYP2E1, UGT1A4 (expressed); assay: TeamChip metabolism-induced toxicity assay, All Mix; assay type: cell-based; settings: human
# [5] = tested on: CYP2D6 (expressed drug-metabolizing enzyme); assay: TeamChip metabolism-induced toxicity assay, CYP2D6; assay type: cell-based; settings: human
# [6] = tested on: CYP2C9 (expressed drug-metabolizing enzyme); assay: TeamChip metabolism-induced toxicity assay, CYP2C9; assay type: cell-based; settings: human
# [7] = tested on: THLE-2 cells (no enzyme, Ad-Null); assay: TeamChip metabolism-induced toxicity assay, no enzyme control; assay type: cell-based; settings: Homo sapiens, read-out: IC50, No enzyme
# [8] = tested on: CYP1A2 (expressed drug-metabolizing enzyme); assay: TeamChip metabolism-induced toxicity assay, CYP1A2; assay type: cell-based; settings: human
# [9] = tested on: CYP3A4 (expressed drug-metabolizing enzyme); assay: TeamChip metabolism-induced toxicity assay, CYP3A4; assay type: cell-based; settings: human, IC50, CYP3A4, Ad-CYP3A4 15 MOI; compound 48 h; n = 4
# [10] = tested on: CYP2E1 (expressed drug-metabolizing enzyme); assay: TeamChip metabolism-induced toxicity assay, CYP2E1; assay type: cell-based; settings: human
# Summary of the method: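 THLE-2 cells in Matrigel spotted onto micropillars at 4°C, held 18 h at 37°C, transduced 1 d with recombinant adenovirus carrying the enzyme gene (Ad-Null as no-enzyme control). Then exposed 2 d to test compound in BEGM. Washed twice in DPBS, Live/Dead stained 1 h in the dark, chip scanned.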
# [11] = tested on: HepaRG cells in 3D culture; settings: read-out: IC50, HepaRG cells in 3D culture; cited from earlier work
# [12] = tested on: HepaRG cells in 2D culture; settings: read-out: IC50, HepaRG cells in 2D culture; cited from earlier work
# THLE-2 cells [13] = assay: Intracellular GSH assay on the TeamChip; assay type: cell-based, human; settings: exposed to 5 μM ketoconazole, at varying concentrations of acetaminophen
# Summary of the method: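 THLE-2 cells in Matrigel spots on a micropillar chip, transduced with 15 MOI Ad-CYP3A4 or Ad-Null (control) for 1 d. Then exposed for 48 h to varying test compound with 5 μM CYP3A4 inhibitor. Washed twice in DPBS, stained 20 min in the dark with thiol green dye (intracellular GSH kit), chip scanned, GSH quantified; n = 3.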
intracellular GSH concentrations in CYP3A4-expressing THLE-2 cells (THLE-2 cells [13]),SMILES,number of apoptotic cells (THLE-2 cells [1]),IC50 at 48 h [2],IC50 at 48 h [3],IC50 at 48 h [4],IC50 at 48 h [5],IC50 at 48 h [6],IC50 ([7]; 48 h),"IC50 ([7]; THLE-2, 48 h)",IC50 at 48 h [8],IC50 at 48 h [9],IC50 at 2 d [10],IC50 [11],IC50 [12]
,"COc1cccc2c1C(=O)c1c(O)c3c(c(O)c1C2=O)C[C@@](O)(C(=O)CO)C[C@@H]3O[C@H]1C[C@H](N)[C@H](O)[C@H](C)O1 [Doxorubicin, doxorubicin]",increased the number of apoptotic cells in a dose-dependent manner,,,,,,,,,,,,
,"Cc1c(C)c2c(c(C)c1O)CCC(C)(COc1ccc(CC3SC(=O)NC3=O)cc1)O2 (centres unmarked) [Troglitazone, troglitazone]",,150 ± 11 µM,51 ± 4.3 µM,62 ± 2.9 µM,77 ± 4.2 µM,50 ± 4.9 µM,110 ± 15 µM,92 ± 6.4 µM,39 ± 6.6 µM,[…],,,
,"CC(=O)Nc1ccc(O)cc1 [Acetaminophen, acetaminophen]",,2100 ± 52 µM,240 ± 74 µM,640 ± 100 µM,1100 ± 71 µM,930 ± 41 µM,1500 ± 63 µM,1400 ± 250 µM,820 ± 21 µM,[…],180 µM,2700 µM,26300 µM
,"CC(C)C(=O)Nc1ccc([N+](=O)[O-])c(C(F)(F)F)c1 [Flutamide, flutamide]",,38 ± 1.8 µM,18 ± 4.1 µM,17 ± 1.1 µM,27 ± 5.1 µM,25 ± 4.8 µM,45 ± 1.6 µM,37 ± 9.7 µM,18 ± 0.5 µM,[…],,,
,"CN1CCN(CCCN2c3ccccc3Sc3ccc(C(F)(F)F)cc32)CC1 [Trifluoperazine, trifluoperazine]",,100 ± 12 µM,53 ± 13 µM,110 ± 10 µM,69 ± 9.3 µM,75 ± 12 µM,75 ± 11 µM,80 ± 9.4 µM,120 ± 5.1 µM,110 ± 7.3 µM,,,
unchanged,CC(=O)N1CCN(c2ccc(OCC3COC(Cn4ccnc4)(c4ccc(Cl)cc4Cl)O3)cc2)CC1 (centres unmarked) [ketoconazole],,,,,,,,,,,,,
,"Nc1c(CC(=O)O)cccc1C(=O)c1ccc(Br)cc1 [Bromfenac, bromfenac]",,210 ± 14 µM,220 ± 24 µM,[…],170 ± 39 µM,120 ± 6 µM,210 ± 17 µM,190 ± 12 µM,190 ± 37 µM,[…],,,

# From PMC4132844 (Nature communications, 2014)
